1 compound from publication PMC12334608 (Nature Communications, 2025) can be followed below.

Structures are written as SMILES. Where a chain is given by its changes, count along the chain named.

Common to all, as to assay type: biochemical, C. elegans
Assay [1] concerns the target T1, ACOX-1.1 (Caenorhabditis elegans, UniProt O62140).
T1 sequence (O62140 1-674): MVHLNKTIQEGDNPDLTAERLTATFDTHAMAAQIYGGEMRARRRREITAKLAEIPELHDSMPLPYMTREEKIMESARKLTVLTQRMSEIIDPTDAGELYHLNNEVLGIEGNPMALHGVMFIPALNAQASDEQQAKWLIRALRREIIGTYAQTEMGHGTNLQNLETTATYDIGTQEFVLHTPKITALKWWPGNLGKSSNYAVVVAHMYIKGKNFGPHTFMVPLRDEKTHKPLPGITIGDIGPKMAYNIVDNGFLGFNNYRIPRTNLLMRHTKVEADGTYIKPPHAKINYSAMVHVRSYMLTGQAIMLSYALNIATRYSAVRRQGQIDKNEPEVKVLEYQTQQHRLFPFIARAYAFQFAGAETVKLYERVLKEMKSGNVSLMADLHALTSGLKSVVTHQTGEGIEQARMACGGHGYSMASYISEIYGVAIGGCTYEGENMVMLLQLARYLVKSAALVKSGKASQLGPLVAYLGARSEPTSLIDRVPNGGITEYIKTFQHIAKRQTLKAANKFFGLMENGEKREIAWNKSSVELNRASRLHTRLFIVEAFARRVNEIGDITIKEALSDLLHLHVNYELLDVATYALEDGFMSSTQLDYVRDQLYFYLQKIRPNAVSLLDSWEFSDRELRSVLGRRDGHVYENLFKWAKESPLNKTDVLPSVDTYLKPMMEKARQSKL
Put plainly: ATP hydrolysis by HPLC. Particulars: 1 h incubation.

The target of assay [2] is T2, ACOX-1.1(R295A) (Caenorhabditis elegans, UniProt O62140, R295A).
T2 sequence (O62140 1-674 R295A): T1 sequence (O62140 1-674) with R295A
The assay can be described thus: Enzyme-coupled kinetic assay, ACOX-1.1.

Assay [3] deals with T3, ACOX-1.1(N437A) (Caenorhabditis elegans, UniProt O62140, N437A).
T3 sequence (O62140 1-674 N437A): T1 sequence (O62140 1-674) with N437A
The assay can be described thus: Enzyme-coupled kinetic assay, ACOX-1.1.

Assay [4] concerns ACOX-1.1(R536E). The assay can be described thus: Enzyme-coupled kinetic assay, ACOX-1.1. Particulars: 10 μM FAD, various ATP. The method, boiled down: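 Coupled H2O2 assay on a plate reader using the mutant enzyme (250 nM final). […] Peroxide was coupled through 4-aminoantipyrine (0.82 mM final), phenol (10.6 mM final) and peroxidase, read at 500 nm. Substrate was 25 µM lauroyl-CoA in 50 mM Tris-HCl pH 7.5, 150 mM NaCl, 10 mM MgCl2. Initial rate was taken over a 30 s window at 25–26 °C.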

In assay [5] the target is T4, ACOX-1.1(R343Q) (Caenorhabditis elegans, UniProt O62140, R343Q).
T4 sequence (O62140 1-674 R343Q): T1 sequence (O62140 1-674) with R343Q
Put plainly: Enzyme-coupled kinetic assay, ACOX-1.1. Particulars: varying ATP.

Turning to `Nc1ncnc2c1ncn2[C@@H]1O[C@H](COP(=O)(O)OP(=O)(O)OP(=O)(O)O)[C@@H](O)[C@H]1O` [ATP], in assay [1], the “hydrolysis of ATP by ACOX-1.1” value is on record as “not hydrolyzed by ACOX-1.1”. Besides, the “response of enzyme activity to ATP” value in assay [2] was “do not respond to ATP”; in assay [3] it was “did not respond to ATP”; in assay [4], “do not respond to ATP”. In addition, in assay [5], the “influence of ATP on the activity of the enzyme” value is listed as “no influence on the activity of the enzyme”.
